Measurements: ChEMBL document CHEMBL4196034, “Family-wide analysis of aminoacyl-sulfamoyl-3-deazaadenosine analogues as inhibitors of aminoacyl-tRNA synthetases” (Eur J Med Chem, 2018)
Calls of active or inactive are those of the source. The rule behind the calls is not given here.

Experiments:
[1] = target: Aspartate--tRNA ligase (Escherichia coli (strain K12)) (UniProt P21889); assay: (§1) Inhibition of Aspartate-tRNA synthetase in Escherichia coli K-12 BW28357 S30 extract assessed as reduction in tRNA aminoacylation at 2.5 uM preincubated for 5 mins followed by Escherichia coli tRNA and 14C-labeled aspartic acid addition measured after 5 mins by liquid scintillation counting method
Summary of the method: (§2)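 E. coli K-12 BW28357 cells were grown in LB to A600 0.5, washed in 20 mM Tris.HCl, 10 mM MgCl2, 100 mM KCl, pH 8.0, then sonicated in the same buffer plus 1 mM DTT. The lysate was spun at 15,000 g. Inhibitor (2.5 µM) was preincubated with extract for 5 min. Aminoacylation mix: 30 mM Tris pH 8.0, 5 g/L E. coli tRNA, 3 mM ATP, 8 mM MgCl2, 40 µM 14C-amino acid. Reaction ran at room temperature. TCA precipitation after 5 min, then scintillation counting. Activity was expressed relative to the no-compound control, average of three experiments.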

[2] = target: Aspartate--tRNA ligase (Escherichia coli (strain K12), UniProt P21889); assay: Inhibition of Escherichia coli BL21(DE3) Aspartyl-tRNA synthetase assessed as reduction in tRNA aminoacylation preincubated for 10 mins with Escherichia coli tRNA and 14C-labeled aspartic acid followed by ATP addition by liquid scintillation counting method; details: read-out: Ki(app)
Summary of the method: (§3)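 Purified E. coli aaRS, expressed in Rosetta 2 (DE3) pLysS: ileRS 50 nM, tyrRS 0.5 nM, leuRS 2.5 nM, aspRS, serRS and glyRS 2 nM each. Buffer was 20 mM Tris, 100 mM KCl, 10 mM MgCl2, 5 mM β-mercaptoethanol, pH 7.5. Enzyme was preincubated 10 min at 37°C with serially diluted compound, 50 µM 14C-amino acid, 2 mg/ml tRNA and pyrophosphatase. Reaction was started with 500 µM ATP and quenched within the linear zone, then TCA-precipitated and counted. Ki app came from Greco-Hakala fits.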

[3] = test system: Staphylococcus aureus; assay: Antibacterial activity against Staphylococcus aureus ATCC 65381 up to 100 uM after 18 to 24 hrs by two fold serial dilution method; type: functional, organism-based
Summary of the method: (§4)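 Broth microdilution, twofold series from 100 µM down to 0.39 µM, in LB medium. MIC50 was taken as the lowest concentration giving 50% growth inhibition after 18-24 h incubation at 37.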

[4] = test system: Staphylococcus epidermidis; assay: Antibacterial activity against Staphylococcus epidermidis RP62A up to 100 uM after 18 to 24 hrs by two fold serial dilution method; type: functional, organism-based; summary of the method: as §4
[5] = test system: Kocuria rhizophila; assay: Antibacterial activity against Kocuria rhizophila ATCC 9341 up to 100 uM after 18 to 24 hrs by two fold serial dilution method; type: functional, organism-based; details: DC2201; summary of the method: as §4
[6] = test system: Escherichia coli; assay: Antibacterial activity against Escherichia coli NCIB 8743 up to 100 uM after 18 to 24 hrs by two fold serial dilution method; type: functional, organism-based; summary of the method: as §4
[7] = test system: Pseudomonas aeruginosa; assay: Antibacterial activity against Pseudomonas aeruginosa PAO1 up to 100 uM after 18 to 24 hrs by two fold serial dilution method; type: functional, organism-based; summary of the method: as §4
[8] = target: T1, Tyrosine--tRNA ligase (Escherichia coli (strain K12)) (UniProt P0AGJ9); assay: as §1, with “Tyrosyl-tRNA” for “Aspartate-tRNA”, “tyrosine” for “aspartic acid”, “method relative to control” for “method”; summary of the method: as §2
T1 sequence (whole entry): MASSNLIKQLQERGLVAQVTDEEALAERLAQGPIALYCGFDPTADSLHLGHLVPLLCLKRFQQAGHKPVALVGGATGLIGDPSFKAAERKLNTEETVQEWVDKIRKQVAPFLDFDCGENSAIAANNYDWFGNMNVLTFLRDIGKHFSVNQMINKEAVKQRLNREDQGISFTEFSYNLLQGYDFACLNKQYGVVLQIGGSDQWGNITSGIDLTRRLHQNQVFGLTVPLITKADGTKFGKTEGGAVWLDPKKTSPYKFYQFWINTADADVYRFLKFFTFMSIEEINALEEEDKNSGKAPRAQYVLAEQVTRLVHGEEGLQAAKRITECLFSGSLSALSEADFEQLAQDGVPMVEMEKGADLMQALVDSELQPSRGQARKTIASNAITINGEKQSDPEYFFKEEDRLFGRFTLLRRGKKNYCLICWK

[9] = target: T2, Tyrosine--tRNA ligase (Escherichia coli (strain K12), UniProt P0AGJ9); assay: (§5) Inhibition of Escherichia coli BL21(DE3) Tyrosyl-tRNA synthetase assessed as reduction in tRNA aminoacylation preincubated for 10 mins with Escherichia coli tRNA and 14C-labeled tyrosine followed by ATP addition by liquid scintillation counting method; details: read-out: Ki(app); summary of the method: as §3
T2 sequence (P0AGJ9 whole entry): T1 sequence (whole entry)

[10] = target: Leucine--tRNA ligase (Escherichia coli (strain K12), UniProt P07813); assay: Inhibition of Escherichia coli BL21(DE3) Leucyl-tRNA synthetase assessed as reduction in tRNA aminoacylation preincubated for 10 mins with Escherichia coli tRNA and 14C-labeled leucine followed by ATP addition by liquid scintillation counting method; details: read-out: Ki(app)
[11] = target: Serine--tRNA ligase (Escherichia coli (strain K12)) (UniProt P0A8L1); assay: (§6) Inhibition of Serine-tRNA synthetase in Escherichia coli K-12 BW28357 S30 extract assessed as reduction in tRNA aminoacylation at 2.5 uM preincubated for 5 mins followed by Escherichia coli tRNA and 14C-labeled serine addition measured after 5 mins by liquid scintillation counting method; summary of the method: as §2
[12] = target: Serine--tRNA ligase (Escherichia coli (strain K12), UniProt P0A8L1); assay: Inhibition of Escherichia coli BL21(DE3) Seryl-tRNA synthetase assessed as reduction in tRNA aminoacylation preincubated for 10 mins with Escherichia coli tRNA and 14C-labeled serine followed by ATP addition by liquid scintillation counting method; details: read-out: Ki(app); summary of the method: as §3
[13] = target: Isoleucine--tRNA ligase (Escherichia coli K-12) (UniProt P00956); assay: as §6, with “Isoleucyl-tRNA” for “Serine-tRNA”, “isoleucine” for “serine”, “method relative to control” for “method”; summary of the method: as §2
[14] = target: Isoleucine--tRNA ligase (Escherichia coli K-12, UniProt P00956); assay: Inhibition of Escherichia coli BL21(DE3) Isoleucyl-tRNA synthetase assessed as reduction in tRNA aminoacylation preincubated for 10 mins with Escherichia coli tRNA and 14C-labeled isoleucine followed by ATP addition by liquid scintillation counting method; details: read-out: Ki(app); summary of the method: as §3
[15] = test system: Escherichia coli K-12; assay: Inhibition of Glycyl-tRNA synthetase in Escherichia coli K-12 BW28357 S30 extract assessed as reduction in tRNA aminoacylation at 2.5 uM preincubated for 5 mins followed by Escherichia coli tRNA and 14C-labeled glycine addition measured after 5 mins by liquid scintillation counting method; summary of the method: as §2
[16] = as §5, with “Glycine-tRNA” for “Tyrosyl-tRNA”, “synthetase alpha subunit/Glycine-tRNA synthetase beta subunit” for “synthetase”, “glycine” for “tyrosine”; details: read-out: Ki(app); summary of the method: as §3

Chain of Aspartate--tRNA ligase (Escherichia coli (strain K12)) (P21889 whole entry, looked up): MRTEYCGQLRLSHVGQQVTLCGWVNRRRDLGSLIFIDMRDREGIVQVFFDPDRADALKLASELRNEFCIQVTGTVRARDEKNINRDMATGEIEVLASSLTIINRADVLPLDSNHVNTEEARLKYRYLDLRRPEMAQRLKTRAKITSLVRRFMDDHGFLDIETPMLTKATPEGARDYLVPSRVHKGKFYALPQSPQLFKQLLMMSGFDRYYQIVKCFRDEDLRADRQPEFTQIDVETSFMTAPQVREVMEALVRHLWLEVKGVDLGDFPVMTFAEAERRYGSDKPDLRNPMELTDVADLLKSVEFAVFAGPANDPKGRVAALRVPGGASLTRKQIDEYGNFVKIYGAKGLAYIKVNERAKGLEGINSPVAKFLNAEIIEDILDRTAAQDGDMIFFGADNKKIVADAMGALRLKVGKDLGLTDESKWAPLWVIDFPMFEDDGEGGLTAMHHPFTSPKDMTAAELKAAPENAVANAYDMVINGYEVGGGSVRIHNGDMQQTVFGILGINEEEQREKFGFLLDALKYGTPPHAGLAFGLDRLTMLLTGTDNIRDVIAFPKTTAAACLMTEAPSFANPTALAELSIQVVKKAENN
Chain of Aspartate--tRNA ligase (P21889 whole entry): as the sequence (P21889 whole entry, looked up) above
Chain of Serine--tRNA ligase (Escherichia coli (strain K12)) (P0A8L1 whole entry, looked up): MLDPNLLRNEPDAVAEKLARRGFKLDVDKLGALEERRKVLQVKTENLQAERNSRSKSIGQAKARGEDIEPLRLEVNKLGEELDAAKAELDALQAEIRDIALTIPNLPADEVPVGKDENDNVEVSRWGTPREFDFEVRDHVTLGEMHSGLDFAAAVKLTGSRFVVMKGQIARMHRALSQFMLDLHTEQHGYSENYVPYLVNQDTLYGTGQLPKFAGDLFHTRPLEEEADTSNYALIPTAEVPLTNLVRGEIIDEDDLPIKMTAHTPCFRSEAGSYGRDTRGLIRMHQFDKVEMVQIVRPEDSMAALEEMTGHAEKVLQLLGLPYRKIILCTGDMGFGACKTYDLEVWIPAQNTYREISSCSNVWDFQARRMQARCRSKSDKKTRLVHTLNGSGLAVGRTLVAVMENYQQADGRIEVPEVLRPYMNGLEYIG
Chain of Serine--tRNA ligase (P0A8L1 whole entry): as the sequence (P0A8L1 whole entry, looked up) above
Chain of Isoleucine--tRNA ligase (Escherichia coli K-12) (P00956 whole entry): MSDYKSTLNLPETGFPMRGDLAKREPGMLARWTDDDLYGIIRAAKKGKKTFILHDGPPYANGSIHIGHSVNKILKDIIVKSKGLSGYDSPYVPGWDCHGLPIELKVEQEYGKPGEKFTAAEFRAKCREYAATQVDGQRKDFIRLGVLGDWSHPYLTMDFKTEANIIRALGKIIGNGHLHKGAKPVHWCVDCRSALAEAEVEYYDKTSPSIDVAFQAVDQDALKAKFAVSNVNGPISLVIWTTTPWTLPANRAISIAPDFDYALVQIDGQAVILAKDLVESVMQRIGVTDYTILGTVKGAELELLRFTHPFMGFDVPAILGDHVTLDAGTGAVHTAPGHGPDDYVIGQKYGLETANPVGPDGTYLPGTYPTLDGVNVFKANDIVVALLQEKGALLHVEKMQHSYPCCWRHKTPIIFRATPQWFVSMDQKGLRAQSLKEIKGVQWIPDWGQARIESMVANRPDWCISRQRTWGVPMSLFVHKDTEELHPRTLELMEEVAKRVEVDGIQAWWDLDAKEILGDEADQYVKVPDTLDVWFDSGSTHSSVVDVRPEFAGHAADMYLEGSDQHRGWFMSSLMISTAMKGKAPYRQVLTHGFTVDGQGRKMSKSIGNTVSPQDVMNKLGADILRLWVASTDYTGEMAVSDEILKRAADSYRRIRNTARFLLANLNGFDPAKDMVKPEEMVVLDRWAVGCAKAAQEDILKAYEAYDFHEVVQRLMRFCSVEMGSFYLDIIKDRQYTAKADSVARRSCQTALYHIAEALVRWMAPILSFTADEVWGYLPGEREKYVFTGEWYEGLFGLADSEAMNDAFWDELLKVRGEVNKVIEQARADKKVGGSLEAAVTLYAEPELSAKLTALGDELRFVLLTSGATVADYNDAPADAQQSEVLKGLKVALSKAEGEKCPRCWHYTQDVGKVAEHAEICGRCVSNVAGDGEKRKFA
Chain of Isoleucine--tRNA ligase (P00956 whole entry): as above
Chain of Leucine--tRNA ligase (P07813 whole entry): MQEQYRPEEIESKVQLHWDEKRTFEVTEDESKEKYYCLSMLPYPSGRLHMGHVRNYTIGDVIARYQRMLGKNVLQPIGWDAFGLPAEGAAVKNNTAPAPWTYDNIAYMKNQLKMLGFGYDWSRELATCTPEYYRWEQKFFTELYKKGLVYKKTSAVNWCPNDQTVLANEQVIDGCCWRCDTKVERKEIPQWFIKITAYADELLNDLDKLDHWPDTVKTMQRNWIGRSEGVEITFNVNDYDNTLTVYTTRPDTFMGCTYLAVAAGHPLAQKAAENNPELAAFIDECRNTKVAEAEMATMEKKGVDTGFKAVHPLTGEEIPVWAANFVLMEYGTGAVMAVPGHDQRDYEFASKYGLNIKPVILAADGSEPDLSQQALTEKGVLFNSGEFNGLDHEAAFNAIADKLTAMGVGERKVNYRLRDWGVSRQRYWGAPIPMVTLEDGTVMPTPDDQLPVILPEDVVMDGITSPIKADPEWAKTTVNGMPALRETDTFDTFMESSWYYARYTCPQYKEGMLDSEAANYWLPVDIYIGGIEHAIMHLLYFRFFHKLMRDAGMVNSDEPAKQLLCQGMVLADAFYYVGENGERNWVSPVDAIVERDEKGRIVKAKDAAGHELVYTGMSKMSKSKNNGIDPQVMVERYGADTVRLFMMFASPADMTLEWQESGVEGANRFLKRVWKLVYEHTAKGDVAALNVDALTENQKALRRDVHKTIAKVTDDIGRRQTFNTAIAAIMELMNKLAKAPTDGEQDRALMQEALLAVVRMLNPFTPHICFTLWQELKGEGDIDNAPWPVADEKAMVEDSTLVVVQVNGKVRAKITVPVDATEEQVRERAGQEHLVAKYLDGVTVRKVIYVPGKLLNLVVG

SMILES	inhibition [1]	Ki [2]	Activity [3]	Activity [4]	Activity [5]	Activity [6]	Activity [7]	inhibition [8]	Ki [9]	Ki [10]	inhibition [11]	Ki [12]	inhibition [13]	Ki [14]	inhibition [15]	Ki [16]
Nc1nccc2c1ncn2[C@@H]1O[C@H](COS(=O)(=O)NC(=O)[C@@H](N)CC(=O)O)[C@@H](O)[C@H]1O	inactive	25.3 nM	inactive	inactive	inactive	inactive	inactive	–	–	–	–	–	–	–	–	–
Nc1ncnc2c1ncn2[C@@H]1O[C@H](COS(=O)(=O)NC(=O)[C@@H](N)Cc2ccc(O)cc2)[C@@H](O)[C@H]1O	–	–	inactive	inactive	inactive	inactive	inactive	Active	2.93 nM	–	–	–	–	–	–	–
Nc1ncnc2c1ncn2[C@@H]1O[C@H](COS(=O)(=O)NC(=O)[C@@H](N)CC(=O)O)[C@@H](O)[C@H]1O	Active	0.052 nM	inactive	inactive	inactive	inactive	inactive	–	–	–	–	–	–	–	–	–
CC(C)C[C@H](N)C(=O)NS(=O)(=O)OC[C@H]1O[C@@H](n2cnc3c(N)nccc32)[C@H](O)[C@@H]1O	–	–	inactive	inactive	inactive	inactive	inactive	–	–	0.654 nM	–	–	–	–	–	–
Nc1nccc2c1ncn2[C@@H]1O[C@H](COS(=O)(=O)NC(=O)[C@@H](N)Cc2ccc(O)cc2)[C@@H](O)[C@H]1O	–	–	inactive	inactive	inactive	inactive	inactive	40 to 50%	29.9 nM	–	–	–	–	–	–	–
Nc1nccc2c1ncn2[C@@H]1O[C@H](COS(=O)(=O)NC(=O)[C@@H](N)CO)[C@@H](O)[C@H]1O	–	–	inactive	inactive	inactive	inactive	inactive	–	–	–	inactive	523 nM	–	–	–	–
CC[C@H](C)[C@H](N)C(=O)NS(=O)(=O)OC[C@H]1O[C@@H](n2cnc3c(N)ncnc32)[C@H](O)[C@@H]1O	–	–	inactive	inactive	inactive	inactive	inactive	–	–	–	–	–	Active	1.92 nM	–	–
Nc1ncnc2c1ncn2[C@@H]1O[C@H](COS(=O)(=O)NC(=O)[C@@H](N)CO)[C@@H](O)[C@H]1O	–	–	inactive	inactive	inactive	inactive	inactive	–	–	–	Active	0.18 nM	–	–	–	–
CC(C)C[C@H](N)C(=O)NS(=O)(=O)OC[C@H]1O[C@@H](n2cnc3c(N)ncnc32)[C@H](O)[C@@H]1O	–	–	inactive	inactive	inactive	inactive	inactive	–	–	–	–	–	–	–	–	–
NCC(=O)NS(=O)(=O)OC[C@H]1O[C@@H](n2cnc3c(N)nccc32)[C@H](O)[C@@H]1O	–	–	inactive	inactive	inactive	inactive	inactive	–	–	–	–	–	–	–	inactive	> 2000 nM
CC[C@H](C)[C@H](N)C(=O)NS(=O)(=O)OC[C@H]1O[C@@H](n2cnc3c(N)nccc32)[C@H](O)[C@@H]1O	–	–	inactive	inactive	inactive	inactive	inactive	–	–	–	–	–	40 to 50%	213 nM	–	–
NCC(=O)NS(=O)(=O)OC[C@H]1O[C@@H](n2cnc3c(N)ncnc32)[C@H](O)[C@@H]1O	–	–	inactive	inactive	inactive	inactive	inactive	–	–	–	–	–	–	–	Active	148 nM
